# Test results as given in ChEMBL document CHEMBL1671684, “In vitro resistance profile of the hepatitis C virus NS3/4A protease inhibitor TMC435” (Antimicrob Agents Chemother, 2010).
# Columns and labels:
# Hepatitis C virus [1] = assay: Ratio of EC50 for Hepatitis C virus subtype 1b expressing NS3 R155G mutant to EC50 for Hepatitis C virus subtype 1b expressing WT NS3 infected in HuH7 cells after 48 hrs by luciferase reporter assay; assay type: functional, Hepacivirus hominis, genotype 1b, Huh-7
# How it was run: (§1)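 Transient replicon assay: site-directed single or multiple NS3 mutations engineered into genotype 1b (con1, clone ET) subgenomic bicistronic replicon with luciferase reporter and adaptive mutations E1202G, T1280I, K1846T. Huh7-lunet cells electroporated with 10 μg wild-type or mutant replicon RNA, seeded 4,000 cells/well with nine-point inhibitor dilution; 48 h, 37°C, 5% CO2; luminescence read-out. EC50 as median of individual experiments; fold change versus parental replicon EC50.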
# Hepatitis C virus [2] = assay: Ratio of EC50 for Hepatitis C virus subtype 1b expressing NS3 T54A mutant to EC50 for Hepatitis C virus subtype 1b expressing WT NS3 infected in HuH7 cells after 48 hrs by luciferase reporter assay; assay type: functional, Hepacivirus hominis, genotype 1b, Huh-7; how it was run: as §1
# Hepatitis C virus [3] = assay: Ratio of EC50 for Hepatitis C virus subtype 1b expressing NS3 A156G mutant to EC50 for Hepatitis C virus subtype 1b expressing WT NS3 infected in HuH7 cells after 48 hrs by luciferase reporter assay; assay type: functional, Hepacivirus hominis, genotype 1b, Huh-7
# How it was run: (§2)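 Genotype 1b con1 subgenomic bicistronic replicon (clone ET) with luciferase reporter and adaptive mutations E1202G, T1280I, K1846T, carrying site-directed NS3 single or double mutations. 10 μg wild-type or mutant replicon RNA electroporated into Huh7-lunet cells, seeded 4,000 cells/well over a nine-point inhibitor dilution series, 48 h at 37°C, 5% CO2, then luminescence read. EC50 taken as median of individual experiments; fold change relative to parental replicon EC50.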
# Hepatitis C virus [4] = assay: Antiviral activity against Hepatitis C virus subtype 1b expressing NS3 A156V mutant infected in HuH7 cells after 48 hrs by luciferase reporter assay; assay type: functional, organism-based, Hepacivirus hominis; settings: genotype 1b, Huh-7, 48 h; how it was run: as §2
# Hepatitis C virus [5] = assay: Ratio of EC50 for Hepatitis C virus subtype 1b expressing NS3 R155T mutant to EC50 for Hepatitis C virus subtype 1b expressing WT NS3 infected in HuH7 cells after 48 hrs by luciferase reporter assay; assay type: functional, Hepacivirus hominis, genotype 1b, Huh-7; how it was run: as §1
# Hepatitis C virus [6] = assay: Antiviral activity against Hepatitis C virus subtype 1b expressing NS3 Q80G mutant infected in HuH7 cells after 48 hrs by luciferase reporter assay; assay type: functional, organism-based, Hepacivirus hominis; settings: genotype 1b, Huh-7, 48 h; how it was run: as §2
# Hepatitis C virus [7] = assay: Antiviral activity against Hepatitis C virus subtype 1b expressing NS3 R155Q mutant infected in HuH7 cells after 48 hrs by luciferase reporter assay; assay type: functional, organism-based, Hepacivirus hominis; settings: genotype 1b, Huh-7, 48 h; how it was run: as §2
# Hepatitis C virus [8] = assay: Ratio of EC50 for Hepatitis C virus subtype 1b expressing NS3 R109K mutant to EC50 for Hepatitis C virus subtype 1b expressing WT NS3 infected in HuH7 cells after 48 hrs by luciferase reporter assay; assay type: functional, Hepacivirus hominis, genotype 1b, Huh-7; how it was run: as §1
# Hepatitis C virus [9] = assay: Antiviral activity against Hepatitis C virus subtype 1b expressing NS3 A156S mutant infected in HuH7 cells after 48 hrs by luciferase reporter assay; assay type: functional, organism-based, Hepacivirus hominis; settings: genotype 1b, Huh-7, 48 h; how it was run: as §2
# Hepatitis C virus [10] = assay: Antiviral activity against Hepatitis C virus subtype 1b expressing NS3 D168H mutant infected in HuH7 cells after 48 hrs by luciferase reporter assay; assay type: functional, organism-based, Hepacivirus hominis; settings: genotype 1b, Huh-7, 48 h; how it was run: as §2
# Hepatitis C virus [11] = assay: Ratio of EC50 for Hepatitis C virus subtype 1b expressing NS3 F43S mutant to EC50 for Hepatitis C virus subtype 1b expressing WT NS3 infected in HuH7 cells after 48 hrs by luciferase reporter assay; assay type: functional, Hepacivirus hominis, genotype 1b, Huh-7; how it was run: as §1
# Hepatitis C virus [12] = assay: Ratio of EC50 for Hepatitis C virus subtype 1b expressing NS3 R155Q mutant to EC50 for Hepatitis C virus subtype 1b expressing WT NS3 infected in HuH7 cells after 48 hrs by luciferase reporter assay; assay type: functional, Hepacivirus hominis, genotype 1b, Huh-7; how it was run: as §1
# Hepatitis C virus [13] = assay: Antiviral activity against Hepatitis C virus subtype 1b expressing NS3 D168T mutant infected in HuH7 cells after 48 hrs by luciferase reporter assay; assay type: functional, organism-based, Hepacivirus hominis; settings: genotype 1b, Huh-7, 48 h; how it was run: as §2
# Hepatitis C virus [14] = assay: Antiviral activity against Hepatitis C virus subtype 1b expressing NS3 R155G mutant infected in HuH7 cells after 48 hrs by luciferase reporter assay; assay type: functional, organism-based, Hepacivirus hominis; settings: genotype 1b, Huh-7, 48 h; how it was run: as §2
# Hepatitis C virus [15] = assay: Antiviral activity against Hepatitis C virus subtype 1b expressing NS3 D168N mutant infected in HuH7 cells after 48 hrs by luciferase reporter assay; assay type: functional, organism-based, Hepacivirus hominis; settings: genotype 1b, Huh-7, 48 h; how it was run: as §2
# Hepatitis C virus [16] = assay: Ratio of EC50 for Hepatitis C virus subtype 1b expressing NS3 A156S mutant to EC50 for Hepatitis C virus subtype 1b expressing WT NS3 infected in HuH7 cells after 48 hrs by luciferase reporter assay; assay type: functional, Hepacivirus hominis, genotype 1b, Huh-7; how it was run: as §2
# Hepatitis C virus [17] = assay: Ratio of EC50 for Hepatitis C virus subtype 1b expressing NS3 V36 M mutant to EC50 for Hepatitis C virus subtype 1b expressing WT NS3 infected in HuH7 cells after 48 hrs by luciferase reporter assay; assay type: functional, Hepacivirus hominis, genotype 1b, Huh-7; how it was run: as §1
# Hepatitis C virus [18] = assay: Ratio of EC50 for Hepatitis C virus subtype 1b expressing NS3 D168N mutant to EC50 for Hepatitis C virus subtype 1b expressing WT NS3 infected in HuH7 cells after 48 hrs by luciferase reporter assay; assay type: functional, Hepacivirus hominis, genotype 1b, Huh-7; how it was run: as §1
# Hepatitis C virus [19] = assay: Antiviral activity against Hepatitis C virus subtype 1b expressing NS3 Q80R mutant infected in HuH7 cells after 48 hrs by luciferase reporter assay; assay type: functional, organism-based, Hepacivirus hominis; settings: genotype 1b, Huh-7, 48 h; how it was run: as §2
# Hepatitis C virus [20] = assay: Ratio of EC50 for Hepatitis C virus subtype 1b expressing NS3 D168A mutant to EC50 for Hepatitis C virus subtype 1b expressing WT NS3 infected in HuH7 cells after 48 hrs by luciferase reporter assay; assay type: functional, Hepacivirus hominis, genotype 1b, Huh-7; how it was run: as §2
# Hepatitis C virus [21] = assay: Antiviral activity against Hepatitis C virus subtype 1b expressing NS3 A156T mutant infected in HuH7 cells after 48 hrs by luciferase reporter assay; assay type: functional, organism-based, Hepacivirus hominis; settings: genotype 1b, Huh-7, 48 h; how it was run: as §2
# Hepatitis C virus [22] = assay: Antiviral activity against Hepatitis C virus subtype 1b expressing NS3 D168E mutant infected in HuH7 cells after 48 hrs by luciferase reporter assay; assay type: functional, organism-based, Hepacivirus hominis; settings: genotype 1b, Huh-7, 48 h; how it was run: as §2
# Hepatitis C virus [23] = assay: Antiviral activity against Hepatitis C virus subtype 1b expressing NS3 Q80R and R155K mutant infected in HuH7 cells after 48 hrs by luciferase reporter assay; assay type: functional, organism-based, Hepacivirus hominis; settings: genotype 1b, Huh-7, 48 h; how it was run: as §2
# Hepatitis C virus [24] = assay: Ratio of EC50 for Hepatitis C virus subtype 1b expressing NS3 Q80L mutant to EC50 for Hepatitis C virus subtype 1b expressing WT NS3 infected in HuH7 cells after 48 hrs by luciferase reporter assay; assay type: functional, Hepacivirus hominis, genotype 1b, Huh-7; how it was run: as §1
# Hepatitis C virus [25] = assay: Ratio of EC50 for Hepatitis C virus subtype 1b expressing NS3 Q80R and D168A mutant to EC50 for Hepatitis C virus subtype 1b expressing WT NS3 infected in HuH7 cells after 48 hrs by luciferase reporter assay; assay type: functional, Hepacivirus hominis, genotype 1b, Huh-7; how it was run: as §1
# Hepatitis C virus [26] = assay: Ratio of EC50 for Hepatitis C virus subtype 1b expressing NS3 F43S and Q80R mutant to EC50 for Hepatitis C virus subtype 1b expressing WT NS3 infected in HuH7 cells after 48 hrs by luciferase reporter assay; assay type: functional, Hepacivirus hominis, genotype 1b, Huh-7; how it was run: as §1
# Hepatitis C virus [27] = assay: Antiviral activity against Hepatitis C virus subtype 1b expressing NS3 Q80R and D168A mutant infected in HuH7 cells after 48 hrs by luciferase reporter assay; assay type: functional, organism-based, Hepacivirus hominis; settings: genotype 1b, Huh-7, 48 h; how it was run: as §2
# Hepatitis C virus [28] = assay: Antiviral activity against Hepatitis C virus subtype 1b expressing NS3 R155I mutant infected in HuH7 cells after 48 hrs by luciferase reporter assay; assay type: functional, organism-based, Hepacivirus hominis; settings: genotype 1b, Huh-7, 48 h; how it was run: as §2
# Hepatitis C virus [29] = assay: Ratio of EC50 for Hepatitis C virus subtype 1b expressing NS3 Q80R and R155K mutant to EC50 for Hepatitis C virus subtype 1b expressing WT NS3 infected in HuH7 cells after 48 hrs by luciferase reporter assay; assay type: functional, Hepacivirus hominis, genotype 1b, Huh-7; how it was run: as §1
# Hepatitis C virus [30] = assay: Antiviral activity against Hepatitis C virus subtype 1b expressing NS3 T54S mutant infected in HuH7 cells after 48 hrs by luciferase reporter assay; assay type: functional, organism-based, Hepacivirus hominis; settings: genotype 1b, Huh-7, 48 h; how it was run: as §2
# Hepatitis C virus [31] = assay: Antiviral activity against Hepatitis C virus subtype 1b expressing NS3 D168I mutant infected in HuH7 cells after 48 hrs by luciferase reporter assay; assay type: functional, organism-based, Hepacivirus hominis; settings: genotype 1b, Huh-7, 48 h; how it was run: as §2
SMILES,Ratio EC50 (Hepatitis C virus [1]),Ratio EC50 (Hepatitis C virus [2]),Ratio EC50 (Hepatitis C virus [3]),EC50 (Hepatitis C virus [4]) [nM],Ratio EC50 (Hepatitis C virus [5]),EC50 (Hepatitis C virus [6]) [nM],EC50 (Hepatitis C virus [7]) [nM],Ratio EC50 (Hepatitis C virus [8]),EC50 (Hepatitis C virus [9]) [nM],EC50 (Hepatitis C virus [10]) [nM],Ratio EC50 (Hepatitis C virus [11]),Ratio EC50 (Hepatitis C virus [12]),EC50 (Hepatitis C virus [13]) [nM],EC50 (Hepatitis C virus [14]) [nM],EC50 (Hepatitis C virus [15]) [nM],Ratio EC50 (Hepatitis C virus [16]),Ratio EC50 (Hepatitis C virus [17]),Ratio EC50 (Hepatitis C virus [18]),EC50 (Hepatitis C virus [19]) [nM],Ratio EC50 (Hepatitis C virus [20]),further results
CCC[C@H](NC(=O)[C@@H]1[C@H]2CCC[C@H]2CN1C(=O)[C@@H](NC(=O)[C@@H](NC(=O)c1cnccn1)C1CCCCC1)C(C)(C)C)C(=O)C(=O)NC1CC1 [TELAPREVIR],20,7.5,0.6,15500,74,202,570,0.8,3110,102,6.1,2.5,181,9630,147,20,10,1.2,216,0.4,EC50 (Hepatitis C virus [21]): 20300 nM; EC50 (Hepatitis C virus [22]): 113 nM
COc1ccc2c(O[C@@H]3C[C@H]4C(=O)N[C@]5(C(=O)O)C[C@H]5/C=C\CCCCC[C@H](NC(=O)OC5CCCC5)C(=O)N4C3)cc(-c3csc(NC(C)C)n3)nc2c1 [CILUPREVIR],811,0.6,12,1520,562,3,248,0.7,1.7,215,0.9,242,520,1000,18,2.8,1.2,12,1.4,339,EC50 (Hepatitis C virus [23]): 707 nM; Ratio EC50 (Hepatitis C virus [24]): 1.2; Ratio EC50 (Hepatitis C virus [25]): 1827; Ratio EC50 (Hepatitis C virus [26]): 0.6; EC50 (Hepatitis C virus [27]): 1040 nM; EC50 (Hepatitis C virus [28]): 29 nM; Ratio EC50 (Hepatitis C virus [29]): 772; EC50 (Hepatitis C virus [30]): 0.9 nM; EC50 (Hepatitis C virus [21]): 1070 nM; EC50 (Hepatitis C virus [31]): 20700 nM; EC50 (Hepatitis C virus [22]): 40 nM
